Source: ChEMBL document CHEMBL1139082, “A potent and orally active HIV-1 integrase inhibitor” (Bioorg Med Chem Lett, 2007)
≈ marks a conversion by molar mass, not a printed value. Calls of active or inactive are those of the source. No cut-off for these calls is given here.

Target: Human immunodeficiency virus type 1 integrase (Human immunodeficiency virus 1, UniProt Q7ZJM1)
Sequence (Q7ZJM1 whole entry): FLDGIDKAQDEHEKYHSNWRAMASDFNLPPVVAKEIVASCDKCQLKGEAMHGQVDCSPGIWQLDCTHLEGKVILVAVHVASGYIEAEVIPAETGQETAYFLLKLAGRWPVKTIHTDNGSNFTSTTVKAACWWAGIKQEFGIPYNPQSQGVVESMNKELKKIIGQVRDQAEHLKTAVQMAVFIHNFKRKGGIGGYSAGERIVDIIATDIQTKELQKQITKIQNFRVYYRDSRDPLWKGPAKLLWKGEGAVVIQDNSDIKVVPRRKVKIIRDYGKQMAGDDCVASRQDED
Assay: Inhibition of HIV1 recombinant integrase catalyzed strand transfer activity
Conditions: not given
With O=C(NCc1ccccc1)c1nc(N2CCCCS2(=O)=O)c2cccnc2c1O the IC50 was 0.01 µM.
Compound CNS(=O)(=O)c1cc(F)ccc1CNC(=O)c1nc(N2CCCCS2(=O)=O)c2cccnc2c1O has an IC50 of 0.045 µM.
In the case of CN(C)C(=O)Cc1ccccc1CNC(=O)c1nc(N2CCCCS2(=O)=O)c2cccnc2c1O, the IC50 is reported as 0.014 µM.
CN(C)C(=O)c1cc(F)ccc1CNC(=O)c1nc(N2CCCCS2(=O)=O)c2cccnc2c1O showed an IC50 of 0.11 µM.
Compound CNC(=O)c1cc(F)ccc1CNC(=O)c1nc(N2CCCCS2(=O)=O)c2cccnc2c1O has an IC50 of 0.01 µM.
CN(C)S(=O)(=O)c1cc(F)ccc1CNC(=O)c1nc(N2CCCCS2(=O)=O)c2cccnc2c1O gave an IC50 of 0.03 µM.

System: Human immunodeficiency virus 1
Assay: Antiviral activity against HIV1 3B in MT4 cells assessed as decrease in HIV1 p24 core antigen in presence of FBS
Format: functional
Conditions: Human immunodeficiency virus 1, 3B
How it was run: (§1)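 MT-4 human T-lymphoid cells infected with HIV-1 IIIb, cultured with increasing inhibitor concentrations; readout is the decrease in p24 core antigen. IC95 is the concentration giving 95% inhibition of viral growth versus control. Line 1 used 10% fetal bovine serum; line 2 used 50% normal human serum. n ≥ 2; lower limit ~7 nM; SD ~2-fold.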
O=C(NCc1ccccc1)c1nc(N2CCCCS2(=O)=O)c2cccnc2c1O gave an IC95 of 0.125 µM.
In the case of CNS(=O)(=O)c1cc(F)ccc1CNC(=O)c1nc(N2CCCCS2(=O)=O)c2cccnc2c1O, the IC95 is reported as under 0.008 µM.
CN(C)C(=O)Cc1ccccc1CNC(=O)c1nc(N2CCCCS2(=O)=O)c2cccnc2c1O showed an IC95 of 0.167 µM.
CN(C)C(=O)c1cc(F)ccc1CNC(=O)c1nc(N2CCCCS2(=O)=O)c2cccnc2c1O gave an IC95 of 0.023 µM.
With CNC(=O)c1cc(F)ccc1CNC(=O)c1nc(N2CCCCS2(=O)=O)c2cccnc2c1O the IC95 was 0.007 µM.
Compound CN(C)S(=O)(=O)c1cc(F)ccc1CNC(=O)c1nc(N2CCCCS2(=O)=O)c2cccnc2c1O has an IC95 of 0.016 µM.

System: Human immunodeficiency virus 1
Assay: Antiviral activity against HIV1 3B in MT4 cells assessed as decrease in HIV1 p24 core antigen in presence of normal human serum
Format: functional
Conditions: Human immunodeficiency virus 1, 3B
How it was run: as §1
Compound O=C(NCc1ccccc1)c1nc(N2CCCCS2(=O)=O)c2cccnc2c1O has an IC95 of 1 µM.
CNS(=O)(=O)c1cc(F)ccc1CNC(=O)c1nc(N2CCCCS2(=O)=O)c2cccnc2c1O showed an IC95 of 0.125 µM.
Work on CN(C)C(=O)Cc1ccccc1CNC(=O)c1nc(N2CCCCS2(=O)=O)c2cccnc2c1O yielded an IC95 of 1 µM.
Compound CN(C)C(=O)c1cc(F)ccc1CNC(=O)c1nc(N2CCCCS2(=O)=O)c2cccnc2c1O has an IC95 of 0.063 µM.
For CNC(=O)c1cc(F)ccc1CNC(=O)c1nc(N2CCCCS2(=O)=O)c2cccnc2c1O, the IC95 was 0.016 µM.
In the case of CN(C)S(=O)(=O)c1cc(F)ccc1CNC(=O)c1nc(N2CCCCS2(=O)=O)c2cccnc2c1O, the IC95 is reported as 0.094 µM.

System: not listed separately
Assay: Partition coefficient, log P at pH 7.4
Format: physicochemical
Conditions: octanol/water
How it was run: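 Octanol/buffer partition measured by HPLC at each compound's maximum absorbance. Log P = log[(octanol area × octanol dilution)/(buffer area × buffer dilution)].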
O=C(NCc1ccccc1)c1nc(N2CCCCS2(=O)=O)c2cccnc2c1O showed a logD of 1.9.
Compound CNS(=O)(=O)c1cc(F)ccc1CNC(=O)c1nc(N2CCCCS2(=O)=O)c2cccnc2c1O has a logD of 1.9.
In the case of CN(C)C(=O)Cc1ccccc1CNC(=O)c1nc(N2CCCCS2(=O)=O)c2cccnc2c1O, the logD is reported as 1.
For CN(C)C(=O)c1cc(F)ccc1CNC(=O)c1nc(N2CCCCS2(=O)=O)c2cccnc2c1O, the logD was 1.
Work on CNC(=O)c1cc(F)ccc1CNC(=O)c1nc(N2CCCCS2(=O)=O)c2cccnc2c1O yielded a logD of 1.6.
With CN(C)S(=O)(=O)c1cc(F)ccc1CNC(=O)c1nc(N2CCCCS2(=O)=O)c2cccnc2c1O the logD was 1.9.

System: not listed separately
Assay: Solubility at pH 7.4 by equilibrium solubility assay
Format: physicochemical
Conditions: buffer
How it was run: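 Crystalline drug was suspended in 10 mM sodium phosphate, pH 7.4, and equilibrated at room temperature for 5 days. Aliquots were centrifuged 15,000 rpm for 15 min. Solution concentration was measured by HPLC at days 2 and 5 and taken as solubility.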
With CNC(=O)c1cc(F)ccc1CNC(=O)c1nc(N2CCCCS2(=O)=O)c2cccnc2c1O the solubility thermodynamic was 2.3 µg/mL (≈ 4.72 µM).

System: not listed separately
Assay: Oral bioavailability in rat at 10 mg/kg
Format: ADME, organism-based
Conditions: in vivo
How it was run: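 Sodium salt was ground and given orally to rats at 10 mg/kg as a 1% aqueous methylcellulose solution/suspension. Percent bioavailability was taken after oral administration.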
In the case of CNC(=O)c1cc(F)ccc1CNC(=O)c1nc(N2CCCCS2(=O)=O)c2cccnc2c1O, the bioavailability is reported as 45%.

System: not listed separately
Assay: Oral bioavailability in dog at 1 mg/kg
Format: ADME, organism-based, Canis lupus familiaris
Conditions: in vivo
How it was run: (§2)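 Sodium salt was ground and given orally at 1 mg/kg to dogs and rhesus monkeys as a 0.5% aqueous methylcellulose suspension. Percent bioavailability was taken after oral administration.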
For CNC(=O)c1cc(F)ccc1CNC(=O)c1nc(N2CCCCS2(=O)=O)c2cccnc2c1O, the bioavailability was 65%.

System: not listed separately
Assay: Oral bioavailability in rhesus monkey at 1 mg/kg
Format: ADME, organism-based, Macaca mulatta
Conditions: in vivo
How it was run: as §2
In the case of CNC(=O)c1cc(F)ccc1CNC(=O)c1nc(N2CCCCS2(=O)=O)c2cccnc2c1O, the bioavailability is reported as 23%.

System: not listed separately
Assay: Half life in rat at 2 mg/kg, iv
Format: ADME, organism-based
Design: dose 2 mg/kg, route intravenous
Conditions: in vivo
How it was run: (§3)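 Rats received the sodium salt intravenously at 2 mg/kg, dissolved in DMSO. Half-life (h) and clearance (mL/min/kg) were derived after iv administration.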
CNC(=O)c1cc(F)ccc1CNC(=O)c1nc(N2CCCCS2(=O)=O)c2cccnc2c1O gave a half-life of 1.2 h.

System: not listed separately
Assay: Half life in dog at 1 mg/kg, iv
Format: ADME, organism-based, Canis lupus familiaris
Design: dose 1 mg/kg, route intravenous
Conditions: in vivo
How it was run: (§4)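 Dog and rhesus monkeys were given sodium salt intravenously at 1 mg/kg, dissolved in DMSO. Half-life (h) and clearance (mL/min/kg) were derived from plasma concentrations after iv dosing.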
For CNC(=O)c1cc(F)ccc1CNC(=O)c1nc(N2CCCCS2(=O)=O)c2cccnc2c1O, the half-life was 1.8 h.

System: not listed separately
Assay: Half life in rhesus monkey at 1 mg/kg, iv
Format: ADME, organism-based, Macaca mulatta
Design: dose 1 mg/kg, route intravenous
Conditions: in vivo
How it was run: as §4
In the case of CNC(=O)c1cc(F)ccc1CNC(=O)c1nc(N2CCCCS2(=O)=O)c2cccnc2c1O, the half-life is reported as 1.4 h.

System: not listed separately
Assay: Clearance in rat at 2 mg/kg, iv
Format: ADME, organism-based
Design: dose 2 mg/kg, route intravenous
Conditions: in vivo
How it was run: as §3
Compound CNC(=O)c1cc(F)ccc1CNC(=O)c1nc(N2CCCCS2(=O)=O)c2cccnc2c1O has a clearance of 0.516 L/h/kg.

System: not listed separately
Assay: Clearance in dog at 1 mg/kg, iv
Format: ADME, organism-based, Canis lupus familiaris
Design: dose 1 mg/kg, route intravenous
Conditions: in vivo
How it was run: as §4
For CNC(=O)c1cc(F)ccc1CNC(=O)c1nc(N2CCCCS2(=O)=O)c2cccnc2c1O, the clearance was 0.168 L/h/kg.

System: not listed separately
Assay: Clearance in rhesus monkey at 1 mg/kg, iv
Format: ADME, organism-based, Macaca mulatta
Design: dose 1 mg/kg, route intravenous
Conditions: in vivo
How it was run: as §4
CNC(=O)c1cc(F)ccc1CNC(=O)c1nc(N2CCCCS2(=O)=O)c2cccnc2c1O showed a clearance of 1.1 L/h/kg.

System: Human immunodeficiency virus 1
Assay: Antiviral activity against HIV1 with integrase […] mutant
Format: functional, organism-based
Conditions: not given
How it was run: (§5)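 HIV-1 carrying site-directed integrase mutations (mutations first seen in serial cell-culture passage under integrase inhibitors) tested in cell culture. Activity is expressed as fold loss in efficacy relative to wild-type virus.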
With CNC(=O)c1cc(F)ccc1CNC(=O)c1nc(N2CCCCS2(=O)=O)c2cccnc2c1O the Activity was “Active”.

System: Human immunodeficiency virus 1
Assay: Antiviral activity against HIV1 with integrase V151l mutant
Format: functional, organism-based
Conditions: not given
How it was run: as §5
In the case of CNC(=O)c1cc(F)ccc1CNC(=O)c1nc(N2CCCCS2(=O)=O)c2cccnc2c1O, the Activity is reported as “Active”.

System: Human immunodeficiency virus 1
Assay: Antiviral activity against HIV1 with integrase F121Y mutant
Format: functional, organism-based
Conditions: not given
How it was run: as §5
With CNC(=O)c1cc(F)ccc1CNC(=O)c1nc(N2CCCCS2(=O)=O)c2cccnc2c1O the Activity was “Active”.

System: Human immunodeficiency virus 1
Assay: Antiviral activity against HIV1 with integrase T125K mutant
Format: functional, organism-based
Conditions: not given
How it was run: as §5
With CNC(=O)c1cc(F)ccc1CNC(=O)c1nc(N2CCCCS2(=O)=O)c2cccnc2c1O the Activity was “Active”.

System: Human immunodeficiency virus 1
Assay: Antiviral activity against HIV1 with integrase T66l/M154l mutant
Format: functional, organism-based
Conditions: not given
How it was run: as §5
In the case of CNC(=O)c1cc(F)ccc1CNC(=O)c1nc(N2CCCCS2(=O)=O)c2cccnc2c1O, the Activity is reported as “Active”.

System: Human immunodeficiency virus 1
Assay: Antiviral activity against HIV1 with integrase T66l/S153Y mutant
Format: functional, organism-based
Conditions: not given
How it was run: as §5
In the case of CNC(=O)c1cc(F)ccc1CNC(=O)c1nc(N2CCCCS2(=O)=O)c2cccnc2c1O, the Activity is reported as “Active”.

System: Human immunodeficiency virus 1
Assay: Antiviral activity against HIV1 with integrase N155S mutant
Format: functional, organism-based
Conditions: not given
How it was run: as §5
For CNC(=O)c1cc(F)ccc1CNC(=O)c1nc(N2CCCCS2(=O)=O)c2cccnc2c1O, the Activity was “Active”.

Species on record: Homo sapiens
Assay: Protein binding in human plasma by ultrafiltration method
Conditions: read-out: PB (converted)
For CNS(=O)(=O)c1cc(F)ccc1CNC(=O)c1nc(N2CCCCS2(=O)=O)c2cccnc2c1O, the fraction unbound was 0.01.
Work on CN(C)C(=O)Cc1ccccc1CNC(=O)c1nc(N2CCCCS2(=O)=O)c2cccnc2c1O yielded a fraction unbound of 0.06.
For CN(C)C(=O)c1cc(F)ccc1CNC(=O)c1nc(N2CCCCS2(=O)=O)c2cccnc2c1O, the fraction unbound was 0.1.
CNC(=O)c1cc(F)ccc1CNC(=O)c1nc(N2CCCCS2(=O)=O)c2cccnc2c1O showed a fraction unbound of 0.08.
Compound CN(C)S(=O)(=O)c1cc(F)ccc1CNC(=O)c1nc(N2CCCCS2(=O)=O)c2cccnc2c1O has a fraction unbound of 0.03.
